Measured values of several laboratories.
CDK6 with cyclin D3: Cyclin-dependent kinase 6, with cyclin D3 (CDK6, Homo sapiens, UniProt Q00534)
CDK6 with cyclin D1: Cyclin-dependent kinase 6, with cyclin D1 (CDK6, Homo sapiens, UniProt Q00534)

SMILES	target	observed	action	method	tested at	quantity	value
Cn1cnc(Br)c1C1=CN(c2ncnc3[nH]cnc23)CCS1	Cyclin-dependent kinase 6 (CDK6, Homo sapiens, UniProt Q00534)	enzyme activity	inhibitor	radiometric	50 nM	inhibition	22%
CC(C)(O)[C@H]1CC[C@H](Nc2ccc3ncc(-c4cccc(C(F)(F)F)c4)n3n2)CC1	CDK6 with cyclin D3	enzyme activity	inhibitor		1 µM	remaining activity	96.4%
O=C1Nc2ccc(Cl)cc2C1=Cc1cc(Cl)c(O)c(Cl)c1	CDK6 with cyclin D3	cell-free assay			0.5 µM	remaining signal	94.1%
CC(C)(C)c1nc(-c2cccc(NS(=O)(=O)c3c(F)cccc3F)c2F)c(-c2ccnc(N)n2)s1	CDK6 with cyclin D3	enzyme activity	inhibitor	radiometric	1 µM	remaining activity	74%
CCN(CC)c1ccc(C2=NNC(=O)CC2C)cc1[N+](=O)[O-] (centres unmarked)	CDK6 with cyclin D3	enzyme activity	inhibitor		10 µM	remaining activity	90%
N#CCCc1ccc2c(c1)-c1[nH]c3ccc([N+](=O)[O-])cc3c1CC(=O)N2	CDK6 with cyclin D1	cell-free assay			0.5 µM	remaining signal	6.79%
CC(C)(C)c1nc2c(s1)c1nc(N)ncc1c1ccc(NS(=O)(=O)c3c(F)cccc3F)c(F)c12	CDK6 with cyclin D1	enzyme activity	inhibitor	radiometric	1 µM	remaining activity	113%
O=C(Nc1cnn(-c2csc(C(=O)NC3COC3)c2)c1)Nc1c(F)cccc1Cl	CDK6 with cyclin D1	enzyme activity	inhibitor		5 µM	remaining activity	105%
CN1CC(Oc2cnc(C#N)cc2-c2ccn3nc(NC(=O)C4CC4)cc3c2)C1	CDK6 with cyclin D3	enzyme activity	inhibitor		1 µM	inhibition	-8%
CCN(CC)CCNC(=O)c1c(C)[nH]c(/C=C2\C(=O)Nc3ccc(F)cc32)c1C	CDK6 with cyclin D3	enzyme activity	inhibitor		10 µM	inhibition	73%
O=C(Nc1cnn(-c2csc(C(=O)NC3COC3)c2)c1)Nc1ccccc1Cl	CDK6 with cyclin D1	enzyme activity	inhibitor		5 µM	remaining activity	95.4%
O=C1NC(=O)c2cc(Nc3ccc(F)cc3)c(Nc3ccc(F)cc3)cc21	CDK6 with cyclin D3	cell-free assay			0.5 µM	remaining signal	89.9%
CNC(=O)c1cc(Oc2ccc(NC(=O)Nc3ccc(Cl)c(C(F)(F)F)c3)cc2)ccn1	CDK6 with cyclin D3	enzyme activity	inhibitor		10 µM	inhibition	-5%
Cc1ccc(C(=O)NCc2ccsc2)cc1C#Cc1cn(C(C)C)c2ncnc(N)c12	CDK6 with cyclin D3	enzyme activity	inhibitor		1 µM	activity vs control	101%
Cc1ccc(Nc2nccc(N(C)c3ccc4c(C)n(C)nc4c3)n2)cc1S(N)(=O)=O	CDK6 with cyclin D3	enzyme activity	inhibitor		0.3 µM	inhibition	-7%
CCCS(=O)(=O)Nc1ccc(F)c(C(=O)c2c[nH]c3ncc(-c4ccc(Cl)cc4)cc23)c1F	CDK6 with cyclin D3	enzyme activity	inhibitor		1 µM	inhibition	< 10%
CCCOc1ccc(OC)c(F)c1C(=O)c1ccc(C(=O)N[C@@H]2CNC[C@H]2NC(=O)c2ccc3[nH]ncc3c2)cc1	CDK6 with cyclin D3	enzyme activity	inhibitor		10 µM	remaining activity	83%
